Assay [1] concerns the target Histone-lysine N-methyltransferase EZH2 (Homo sapiens, UniProt Q15910). The format is cell-based, Sf9.
The target of assay [2] is Protein cereblon/Histone-lysine N-methyltransferase EZH2 (Homo sapiens) (UniProt Q15910+Q96SW2). As to the kind of experiment: PROTAC activity at CRBN E3 ligase/EZH2 in PRC2 complex in human WSUDLCL2 cells assessed as downregulation of EZH2 expression at 1 uM pretreated with MG-132 for 4 hrs followed by compound addition and measured after 48 hrs by Western blot analysis. The format is cell-based. The procedure, abridged: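 WSU-DLCL-2 cells pretreated 4 h with the named inhibitor, then compound added and incubated a further 48 h. EZH2, SUZ12, EED and RbAp48 measured by western blot (nitrocellulose transfer, skim-milk block, primary antibody overnight at 4 °C, chemiluminescent detection).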

Calls of active or inactive are those of the source. The rule behind the calls is not given here.

Sequence of Protein cereblon/Histone-lysine N-methyltransferase EZH2 (Homo sapiens) (Q15910 whole entry, looked up): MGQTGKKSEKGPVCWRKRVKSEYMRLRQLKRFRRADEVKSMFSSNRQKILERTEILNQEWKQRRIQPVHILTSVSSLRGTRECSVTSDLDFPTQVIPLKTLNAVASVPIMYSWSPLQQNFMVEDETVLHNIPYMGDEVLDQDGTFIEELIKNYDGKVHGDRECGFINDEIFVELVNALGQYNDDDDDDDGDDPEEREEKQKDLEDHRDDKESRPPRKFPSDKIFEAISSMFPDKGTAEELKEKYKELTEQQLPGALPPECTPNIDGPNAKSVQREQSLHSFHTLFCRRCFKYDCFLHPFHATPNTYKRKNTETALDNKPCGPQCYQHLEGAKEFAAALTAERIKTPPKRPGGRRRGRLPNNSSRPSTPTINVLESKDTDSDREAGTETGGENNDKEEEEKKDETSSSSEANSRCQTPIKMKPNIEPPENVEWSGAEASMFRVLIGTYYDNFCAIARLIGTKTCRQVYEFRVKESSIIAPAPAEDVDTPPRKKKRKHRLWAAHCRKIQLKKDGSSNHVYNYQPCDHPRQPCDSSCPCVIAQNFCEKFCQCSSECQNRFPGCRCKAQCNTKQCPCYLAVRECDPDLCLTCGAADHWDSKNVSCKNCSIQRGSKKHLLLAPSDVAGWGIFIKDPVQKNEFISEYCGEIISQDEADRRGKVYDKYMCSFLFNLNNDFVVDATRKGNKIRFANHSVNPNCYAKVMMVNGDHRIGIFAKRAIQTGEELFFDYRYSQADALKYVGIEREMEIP
Sequence of Protein cereblon/Histone-lysine N-methyltransferase EZH2 (Homo sapiens) (Q96SW2 whole entry, looked up): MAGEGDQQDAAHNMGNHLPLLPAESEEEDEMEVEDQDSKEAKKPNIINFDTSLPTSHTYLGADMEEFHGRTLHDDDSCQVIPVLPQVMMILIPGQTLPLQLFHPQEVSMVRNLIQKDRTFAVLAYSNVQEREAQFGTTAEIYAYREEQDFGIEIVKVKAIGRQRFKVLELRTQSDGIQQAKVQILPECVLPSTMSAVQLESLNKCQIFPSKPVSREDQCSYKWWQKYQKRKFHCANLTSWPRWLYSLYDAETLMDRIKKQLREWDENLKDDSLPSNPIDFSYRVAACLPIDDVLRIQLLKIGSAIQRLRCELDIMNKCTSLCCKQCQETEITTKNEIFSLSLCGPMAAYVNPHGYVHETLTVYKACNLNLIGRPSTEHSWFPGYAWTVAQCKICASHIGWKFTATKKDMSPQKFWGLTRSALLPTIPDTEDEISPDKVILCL
Sequence of Histone-lysine N-methyltransferase EZH2 (Q15910 whole entry): as the sequence (Q15910 whole entry, looked up) above

`CCN(c1cc(-c2ccc(CN3CCN(CCCCCCCOc4cccc5c4C(=O)N(C4CCC(=O)NC4=O)C5=O)CC3)cc2)cc(C(=O)NCc2c(C)cc(C)[nH]c2=O)c1C)C1CCOCC1` (configuration not stated): the IC50 (commonly the concentration at which inhibition is half-maximal) in assay [1] turned out to be 2.7 nM. Moreover, in assay [2], the result was inactive.

(Values after ChEMBL document CHEMBL5038571, “Design and Synthesis of EZH2-Based PROTACs to Degrade the PRC2 Complex for Targeting the Noncatalytic Activity of EZH2” (J Med Chem, 2021).)
